Tests used:
[1] = system: CCRF-CEM; assay: Cytotoxicity against human CCRF-CEM cells after 72 hrs by MTT assay; type: functional; conditions: for CC50: read-out: LC50 (the source's name)
Method in brief: (§1)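 MTT read-out after 72 h exposure at 37 °C in humidified 5% CO2, with five concentrations between 0.01 and 100. GI50 is 50% growth reduction versus untreated controls, TGI is complete growth inhibition, and LC50 is the concentration killing 50% of cells. Minimum three independent experiments.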

[2] = system: HT-29; assay: Cytotoxicity against human HT-29 cells after 72 hrs by MTT assay; type: functional; conditions: HT-29, 72 h; for CC50: read-out: LC50 (the source's name); method in brief: as §1
[3] = Cytotoxicity against human HTB-54 cells after 72 hrs by MTT assay; type: functional; conditions: HTB-54, 72 h; for CC50: read-out: LC50 (the source's name); method in brief: as §1
[4] = system: MCF7; assay: Cytotoxicity against human MCF7 cells after 72 hrs by MTT assay; type: functional; conditions: MCF7, 72 h; method in brief: as §1
[5] = Cytotoxicity against human 184B5 cells after 72 hrs by MTT assay; type: cell-based; conditions: for GI50 at 72 h: 184B5 cells; for LC50 / TGI: 184b5, 72 h; method in brief: as §1
[6] = Cytotoxicity against human BEAS2B cells after 72 hrs by MTT assay; type: cell-based, BEAS-2B; conditions: for GI50 at 72 h: BEAS2B cells; for LC50 / TGI: beas-2b, 72 h; method in brief: as §1

| SMILES | GI50 [1] [µM] | TGI [1] [µM] | CC50 [1] [µM] | GI50 [2] [µM] | TGI [2] [µM] | CC50 [2] [µM] | GI50 [3] [µM] | TGI [3] [µM] | CC50 [3] [µM] | GI50 [4] [µM] | LC50 [4] [µM] | TGI [4] [µM] | GI50 at 72 h [5] [µM] | LC50 [5] [µM] | TGI [5] [µM] | GI50 at 72 h [6] [µM] | LC50 [6] [µM] | TGI [6] [µM] |
| --- | --- | --- | --- | --- | --- | --- | --- | --- | --- | --- | --- | --- | --- | --- | --- | --- | --- | --- |
| C[Se]c1nc(NCc2ccccc2)c2ccccc2n1 | 39.8 | 61.6 | 83.5 | 42.8 | 81 | > 100 | 74.6 | > 100 | > 100 | 15.8 | > 100 | 67 | 3.72 | 73.66 | 12.41 | 0.57 | 78.3 | 36.96 |
| [SeH]c1nc(NCc2ccccc2)c2ccccc2n1 | > 100 | > 100 | > 100 | 62.2 | > 100 | > 100 | 31.2 | > 100 | > 100 | > 100 | > 100 | > 100 | 20.8 | > 100 | 63.63 | 3.54 | > 100 | > 100 |
| Nc1nc([SeH])nc2ccccc12 | 25.7 | 52.4 | 79.1 | 52.2 | > 100 | > 100 | 0.04 | 3.63 | > 100 | 0.15 | > 100 | > 100 | 0.69 | 80.37 | 36.65 | 0.08 | > 100 | > 100 |
| COc1ccc(CNc2nc(S)nc3ccccc23)cc1 | 10.4 | 41 | 71.6 | 6.49 | 28.6 | 63.9 | 13.5 | 45.5 | 77.6 | 7.08 | 78.4 | 36.5 | 7.83 | 69.23 | 36.55 | 6.13 | 70.18 | 32.5 |
| CSc1nc(Nc2ccccc2)c2ccccc2n1 | 74.6 | > 100 | > 100 | 65.8 | > 100 | > 100 | 55.8 | > 100 | > 100 | 78.4 | > 100 | > 100 | > 100 | > 100 | > 100 | 54.8 | > 100 | > 100 |
| CSc1nc(NCCc2ccccc2)c2ccccc2n1 | 32.9 | 72.8 | > 100 | 29.2 | 87.4 | > 100 | 50.6 | > 100 | > 100 | 80.3 | > 100 | > 100 | 8.3 | 88.58 | 46.88 | 41.9 | > 100 | 94.8 |
| CSc1nc(NCCCCc2ccccc2)c2ccccc2n1 | 47 | > 100 | > 100 | > 100 | > 100 | > 100 | > 100 | > 100 | > 100 | 32 | 95.9 | 64 | 28.5 | 78.6 | 53.55 | 6.81 | > 100 | > 100 |
| CSc1nc(NCCCCCO)c2cccnc2n1 | > 100 | > 100 | > 100 | 63.9 | > 100 | > 100 | > 100 | > 100 | > 100 | 48.9 | > 100 | > 100 | > 100 | > 100 | > 100 | > 100 | > 100 | > 100 |
| CSc1ccc(CNc2nc([SeH])nc3ccccc23)cc1 | 71.9 | > 100 | > 100 | 42.9 | > 100 | > 100 | 45.5 | > 100 | > 100 | 48.1 | > 100 | > 100 | 6.84 | > 100 | 86.27 | 0.41 | > 100 | 58.21 |
| [SeH]c1nc(NCc2ccccc2)c2cccnc2n1 | 30.5 | 68.9 | > 100 | 6.35 | 33.1 | > 100 | > 100 | > 100 | > 100 | 0.03 | > 100 | > 100 | 3.7 | > 100 | 9.13 | 8.4 | > 100 | > 100 |
| CSc1nc(NCc2ccc([Se]C)cc2)c2ccccc2n1 | 63.3 | > 100 | > 100 | > 100 | > 100 | > 100 | 57 | > 100 | > 100 | 36.4 | > 100 | > 100 | 70.3 | > 100 | > 100 | 73.5 | > 100 | > 100 |
| COc1ccc(CNc2nc(SC)nc3ncccc23)cc1 | > 100 | > 100 | > 100 | > 100 | > 100 | > 100 | > 100 | > 100 | > 100 | 48.1 | > 100 | > 100 | 34.2 | > 100 | 69.77 | 58.5 | > 100 | > 100 |
| CCCCC[Se]c1nc([Se]CCCCC)c2ccccc2n1 | 65.7 | > 100 | > 100 | > 100 | > 100 | > 100 | > 100 | > 100 | > 100 | 38.4 | > 100 | 95.1 | 71.3 | > 100 | > 100 | > 100 | > 100 | > 100 |
| CCCCC[Se]c1nc(N)c2ccccc2n1 | 34.8 | 68 | > 100 | 40.3 | > 100 | > 100 | 34.6 | 84 | > 100 | 28.6 | 90.4 | 59.5 | 15.3 | 71.85 | 43.6 | 52.2 | > 100 | > 100 |
| C[Se]c1nc(N)c2cccnc2n1 | 68.4 | > 100 | > 100 | 44.1 | 77.3 | > 100 | 78.2 | > 100 | > 100 | 43 | > 100 | > 100 | 45.5 | > 100 | 87.15 | 39.7 | > 100 | 90.81 |
